Experimental data gathered from unrelated publications.
Each line is one published result; the experiments were not run side by side.

Structure (SMILES)	cell line	assay	setting	IC50 [µM]
N.N.[Cl][Pt][Cl]	SW-620	cell growth or viability, MTT	72 h	6.7
CC[C@@]1(O)C(=O)OCc2c1cc1n(c2=O)Cc2cc3ccccc3nc2-1	MP46	cell growth or viability, ATP luminescence	72 h	0.21
O=C(NCc1ccc(F)cc1)c1cn(Cc2ccc(C(F)(F)F)cc2)c2ccc(Oc3ccccc3)cc2c1=O	MCF7	cell growth or viability, MTT	24 h	8.32
COc1ccc2c(c1OC)CN1CCc3cc4c(cc3[C@@H]1C2)OCO4	HepaRG	reactive oxygen species, inhibitor	16 h	2.69
CC(C)[C@H](NC(=O)[C@H](Cc1c[nH]c2ccccc12)NC(=O)[C@H](Cc1c[nH]cn1)NC(=O)[C@H](CCCNC(=N)N)NC(=O)[C@H](CCCNC(=N)N)NC(=O)[C@H](Cc1c[nH]c2ccccc12)NC(=O)[C@H](Cc1c[nH]c2ccccc12)NC(=O)[C@H](Cc1c[nH]cn1)NC(=O)[C@H](Cc1c[nH]c2ccccc12)NC(=O)[C@H](CCCNC(=N)N)NC(=O)[C@@H](N)CCCCN)C(=O)N[C@H](C(=O)N[C@@H](Cc1c[nH]c2ccccc12)C(N)=O)C(C)C	THP-1	cell growth or viability, MTT	–	103
S=P1(c2ccccc2)CCCCC1	SW-620	cell growth or viability, MTT	72 h	> 100
N.N.[Cl][Pt][Cl]	MCF7	cell growth or viability, MTT	48 h	9.9
O=C1CCP(=[Se])(c2ccccc2)CC1	SW-620	cell growth or viability, MTT	72 h	> 100
O=C(NCc1ccccc1)c1cn(Cc2ccc(C(F)(F)F)cc2)c2ccc(Oc3ccccc3)cc2c1=O	MCF7	cell growth or viability, MTT	–	< 12
Cc1sc2c(c1C)C(c1ccc(Cl)cc1)=N[C@@H](CC(N)=O)c1nnc(C)n1-2	MP46	cell growth or viability, ATP luminescence	72 h	0.109
O=C(NCc1ccc(O)cc1)c1cn(Cc2ccc(F)cc2)c2ccc(Oc3ccccc3)cc2c1=O	MCF7	cell growth or viability, MTT	48 h	78.5
CC[C@H](C)[C@H](NC(=O)[C@H](CCCCN)NC(=O)[C@H](CCCCN)NC(=O)[C@H](CC(C)C)NC(=O)[C@H](CCCCN)NC(=O)[C@H](CCCCN)NC(=O)[C@H](Cc1ccccc1)NC(=O)[C@H](Cc1ccccc1)NC(=O)[C@H](CCCNC(=N)N)NC(=O)[C@H](CCCNC(=N)N)NC(=O)[C@@H](NC(=O)[C@H](CCCCN)NC(=O)[C@H](CCCNC(=N)N)NC(=O)[C@@H](NC(=O)[C@@H](N)Cc1ccc(O)cc1)[C@@H](C)CC)[C@@H](C)CC)C(=O)N[C@@H](CC(C)C)C(=O)N[C@@H](CCCCN)C(=O)N[C@@H](CCCCN)C(N)=O	THP-1	cell growth or viability, resazurin	–	5.2
